Source: PubChem
EP2 mod = modulates human prostaglandin E2 receptor EP2 signaling. P43116. EP2-expressing cells, cAMP HTRF FRET, PGE2 co-stimulation. induction, % at 25 µM. 0.83% of 260,000 active;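 active means compounds whose cAMP rise, as percent of the full-agonist control response, exceeds 60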;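 further: rat C6 glioma line stably carrying human EP2 under a CMV promoter; the protocol text gives 20 µM as final concentration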
PHOSPHO1 inh = PHOSPHO1 (human) inhibition; Q8TCT1; recombinant PHOSPHO1, absorbance phosphatase assay; inhibition, % at 13.3 µM; 1.1% of 290,000 active; AID 1565; in the data active means inhibition above about 60%
Target sequence (Q8TCT1 whole entry, looked up): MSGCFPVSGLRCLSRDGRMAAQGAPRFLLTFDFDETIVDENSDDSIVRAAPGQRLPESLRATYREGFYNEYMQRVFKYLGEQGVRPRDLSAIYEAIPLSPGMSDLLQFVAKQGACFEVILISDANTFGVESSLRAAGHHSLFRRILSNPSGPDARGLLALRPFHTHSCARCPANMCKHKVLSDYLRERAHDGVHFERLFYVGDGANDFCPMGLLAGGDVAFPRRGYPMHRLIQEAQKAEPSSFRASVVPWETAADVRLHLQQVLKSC
Tb hexokinase = T. brucei hexokinase 1 inhibition. recombinant TbHK1, G6PDH-coupled NADH A340. AID 1430. inhibition, % at 10 µM. 0.11% of 220,000 active;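 active means inhibition of 50% or more in the single-dose primary screen; inactive means inhibition below 50%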
PfGluPho inh = PfG6PD (Plasmodium falciparum) enzyme inhibition; PfGluPho enzyme, NADPH resazurin-diaphorase fluorescence; inhibition, % at 20 µM; 0.78% of 350,000 active; AID 504690;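 active means inhibition reaching at least a set limit at 20 µM in the primary screen, cut at about 59% in these data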
HKDC1 inh = inhibitors of human hexokinase HKDC1. Q2TB90. recombinant HKDC1, G6PDH/diaphorase resazurin coupled fluorescence. inhibition, % at 20 µM. 0.16% of 340,000 active;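 active means inhibition above about 35% when tested at 20 µM, limit read from the data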
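System: Recombinant HKDC1 hexokinase | Amount: HKDC1 at 5 µg/mL | Reagent: Glucose with 1 mM ATP | Doses: Single 20 µM dose | Incubation: Reaction time 90 min, room temperature, protected from light | Signal: Coupled resazurin fluorescence, excitation 525 nm, emission 613 nm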
PGE2 EP2 inh = blocks the human prostaglandin E2 receptor EP2; P43116; C6 glioma cells expressing human EP2, cAMP TR-FRET; cells stimulated with saturating PGE2; inhibition, % at 25 µM; 0.52% of 260,000 active; AID 1422;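 active means percent inhibition above 40 after rounding to a whole number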;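 further: rat C6 glioma host cells with rolipram phosphodiesterase inhibitor present; the protocol text gives 20 µM as final concentration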
G6PDH counter = inhibits Leuconostoc G6PDH, counter-screen for TbHK1 inhibitors; AID 2516; 7% of 210 active; inhibition, % at 10 µM; shares compounds with Tb hexokinase; purified G6PDH, NADH absorbance, 1 h;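 active means at least 50% inhibition in the glucose-6-phosphate dehydrogenase coupled counterscreen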
TbHK1 confirm = confirmation of Trypanosoma brucei hexokinase 1 inhibitors; shares compounds with Tb hexokinase; recombinant TbHK1, G6PDH-coupled NADH A340 absorbance; AID 2560; inhibition, % at 10 µM; 10% of 210 active;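 active means inhibition of at least 50% in both of the two screening runs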
Each line names hits and unclear results; the compound was inactive in the other large screens (follow-up assays come after a bar, where shown). The list is not random: actives were taken first. Their share in the collection is about 2.5%.

c1cncc(-n2cccc2CN2CCn3cnnc3C2)c1	none (no result: PHOSPHO1 inh, Tb hexokinase, PfGluPho inh, HKDC1 inh)
Cc1cc(/C=C2/NC(=O)NC2=O)cc(C)c1O	none (no result: PHOSPHO1 inh, Tb hexokinase, PfGluPho inh, HKDC1 inh)
COc1ccc(CCNC(=O)Cn2nnc(-c3ccc(N4CCOCC4)cc3)n2)cc1OC	Tb hexokinase 51 | G6PDH counter inactive | TbHK1 confirm inactive
NC(=S)c1cc2ccc(O)cc2oc1=O	Tb hexokinase 85 (no result: PGE2 EP2 inh) | G6PDH counter 109 | TbHK1 confirm 80
CCNC(=O)NC(=O)CSc1ccc(NC(C)=O)cc1	Tb hexokinase 74 | G6PDH counter inactive | TbHK1 confirm inactive
CCCCCCCCCCCNC(=O)c1ccoc1C	Tb hexokinase 55 | G6PDH counter inactive | TbHK1 confirm 86
CC1(C)Oc2ccc(C(=O)Nc3ccc(F)c(Cl)c3)cc2N(CC(=O)N2CCCCC2)C1=O	none (no result: PHOSPHO1 inh, Tb hexokinase, PfGluPho inh, HKDC1 inh)
COc1ccc(CNc2oc(-c3cccc4ccccc34)nc2C#N)cc1	none
COc1ccc(NC(=O)C2CC(=O)N(c3cccc(C)c3C)C2)cc1 (stereo not given)	Tb hexokinase 56 | G6PDH counter inactive | TbHK1 confirm inactive
O=[N+]([O-])c1cccc(/C=N/n2c(C3CCCCC3)n[nH]c2=S)c1	none
CCC(c1nnnn1Cc1ccco1)N(Cc1cc2c(C)cc(C)cc2[nH]c1=O)C1CCCC1 (stereo not given)	none (no result: PHOSPHO1 inh, Tb hexokinase, PfGluPho inh, HKDC1 inh)
COc1ccccc1CN(Cc1coc2ccc(Cl)cc2c1=O)CC1CCCO1 (stereo not given)	none (no result: PHOSPHO1 inh, Tb hexokinase, PfGluPho inh, HKDC1 inh)
C#CCOCCOCCOCCNc1nc(N2CCN(C(=O)C(Cc3cc4ccccc4[nH]3)n3cc(C(N)Cc4ccc(O)cc4)nn3)CC2)nc(N2CCN(C(=O)C(Cc3cc4ccccc4[nH]3)n3cc(C(N)Cc4ccc(O)cc4)nn3)CC2)n1 (stereo not given)	Tb hexokinase 53 (no result: PGE2 EP2 inh) | G6PDH counter 88 | TbHK1 confirm inactive
CCN(CC)C(=O)CSc1nnc(COc2ccc(C)cc2)n1C	none (no result: PHOSPHO1 inh, Tb hexokinase, PfGluPho inh, HKDC1 inh)
Cn1c(=O)c2c(nc(SCC(=O)N3CCCC3)n2Cc2ccccc2)n(C)c1=O	none (no result: PHOSPHO1 inh, Tb hexokinase, PfGluPho inh, HKDC1 inh)
O=C(CSc1ncn[nH]1)c1cccc([N+](=O)[O-])c1	none
NC(Cc1cccc2nsnc12)C(=O)O (stereo not given)	Tb hexokinase 58 | G6PDH counter inactive | TbHK1 confirm inactive
CC(C)N(C(=O)c1ccc(C(=O)Nc2ccc([N+](=O)[O-])cc2)cc1)C(C)C	Tb hexokinase 56 | G6PDH counter inactive | TbHK1 confirm inactive
CCCCCOC(=O)NCC(O)c1ccccc1 (stereo not given)	Tb hexokinase 53 | G6PDH counter inactive | TbHK1 confirm inactive
Cc1n[nH]c(=O)nc1NC(C)c1ccccc1 (stereo not given)	Tb hexokinase 51 | G6PDH counter inactive | TbHK1 confirm inactive
CC(C)C(NC(=O)c1ccc(Cl)cc1Cl)c1n[nH]c(=S)n1C (stereo not given)	none (no result: PHOSPHO1 inh, Tb hexokinase, PfGluPho inh, HKDC1 inh)
Cc1cccc(C(=O)NC(=S)NNC(=O)Cc2ccccc2)c1	Tb hexokinase 67 | G6PDH counter inactive | TbHK1 confirm inactive
CC(NC(=O)CNC(=O)OCc1ccccc1)C(=O)N1CC(O)CC1C(=O)OCc1ccccc1 (stereo not given)	Tb hexokinase 51 | G6PDH counter inactive | TbHK1 confirm inactive
CC(=O)Nc1ccc(CNc2n[nH]c3nc(C)cc(C(F)(F)F)c23)cc1	none (no result: PHOSPHO1 inh, Tb hexokinase, PfGluPho inh, HKDC1 inh)
CSc1cccc(NC(=O)C2CCCN(S(=O)(=O)c3cccs3)C2)c1 (stereo not given)	none (no result: EP2 mod, Tb hexokinase, PGE2 EP2 inh)
O=C1CSC(=S)N1/N=C/c1ccc(O)c(O)c1O	PHOSPHO1 inh 74, Tb hexokinase 50, PfGluPho inh 79 | G6PDH counter inactive | TbHK1 confirm inactive
Cc1cccn2c(=O)c3cc(C(=O)NC(C)c4ccccc4)c(=N)n(C(C)C)c3nc12 (stereo not given)	none (no result: PHOSPHO1 inh, Tb hexokinase, PfGluPho inh, HKDC1 inh)
O=C(CN1CCN(Cc2ccccc2)CC1)N1CCCc2c1c(=O)oc1ccc(O)cc21	Tb hexokinase 54 (no result: PGE2 EP2 inh) | G6PDH counter inactive | TbHK1 confirm inactive
CCOc1ccc2nc(NC(=O)CSc3nnc(C4CC4)n3C)sc2c1	none (no result: PHOSPHO1 inh, Tb hexokinase, PfGluPho inh, HKDC1 inh)
CCC(=O)N1CCc2cc(S(=O)(=O)CCC(=O)NCCC3=CCCCC3)ccc21	Tb hexokinase 68 (no result: PGE2 EP2 inh) | G6PDH counter inactive | TbHK1 confirm inactive
O=C(NC1CC2CCCC(C1)N2C(=O)NC1CCCCC1)c1ccc(F)cc1 (stereo not given)	Tb hexokinase 65 | G6PDH counter inactive | TbHK1 confirm inactive
CC(=O)c1c(N2CCN(c3cccc(Cl)c3)CC2)nc(=S)n(-c2ccccc2)c1C	none
CCOC(=O)CNC(=O)CSc1nnc(-c2ccco2)n1N	Tb hexokinase 51 | G6PDH counter inactive | TbHK1 confirm inactive
